Results: ChEMBL document CHEMBL1132348, “Structure-based identification of small molecule antiviral compounds targeted to the gp41 core structure of the human immunodeficiency virus type 1” (J Med Chem, 1999)
Converted amounts (≈) assume the structure as drawn.

Legend:
[1] = test system: Human immunodeficiency virus 1; assay: Selectivity index was determined by CC50/IC50 for Cytopathic effect.; type: functional
In short: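 Ratio of CC50 (XTT viability in uninfected MT-2 cells) to IC50 from HIV-1 IIIB CPE protection in MT-2 cells (XTT read-out, day 6).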

[2] = Inhibitory activity against NC-1 binding to N-36/C-34 peptide complex; type: functional
In short: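 Sandwich ELISA: N-36 (2 μM) preincubated with graded compound 30 min at 37 °C, then C-34 (2 μM) added for 30 min at 37 °C. Mixture captured on wells coated with rabbit anti-N36(L6)C34 IgG (10 μg/mL), detected with mAb NC-1, biotin anti-mouse IgG, streptavidin-HRP and TMB; A450 read; IC50 via Calcusyn.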

[3] = Inhibitory activity against HIV-I mediated H9 cells fusion.; type: functional, cell-based, Human immunodeficiency virus 1
In short: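 Dye transfer fusion assay: BCECF-AM-labeled H9/HIV-1 IIIB cells co-cultured with MT-2 cells (1:10) for 2 h at 37 °C with or without compound. Fused and unfused labeled cells counted by fluorescence microscopy; percent inhibition and IC50 derived.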

[4] = Inhibitory activity against HIV-I mediated cytopathic effect in MT-2 cells; type: functional, cell-based; conditions: Human immunodeficiency virus 1, MT2
In short: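 1×10^4 MT-2 cells infected with diluted HIV-1 IIIB in RPMI 1640 with 10% FBS, graded compound concentrations; medium changed during culture. On day 6 post-infection, XTT (1 mg/mL) added, formazan read at 450 nm after 4 h; percent CPE inhibition and IC50 calculated.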

[5] = test system: MT-2 cells (Homo sapiens); assay: In vitro for the cytotoxicity in MT-2 cells.

Structure (SMILES) | Selectivity index [1] | IC50 [2] | IC50 [3] | IC50 [4] | CC50 [5]
COc1ccc2c(c1)CCCC2=NOC(=O)Nc1ccccc1-c1ccccc1 | < 1 | > 100 µg/mL | > 100 µg/mL | > 100 µg/mL | 46.8 µg/mL (≈ 121 µM)
C/C(=N/OC(=O)NS(=O)(=O)c1ccc(C)cc1)c1cc2ccccc2oc1=O | < 1 | > 100 µg/mL | > 100 µg/mL | > 100 µg/mL | 286 µg/mL (≈ 714 µM)
C=C[C@H]1CN2CC[C@H]1C[C@@H]2[C@@H](OC(=O)c1ccc(OC)cc1)c1ccnc2ccccc12 | < 1 | > 100 µg/mL | > 100 µg/mL | > 100 µg/mL | 74.1 µg/mL (≈ 173 µM)
Cc1ccc(N(C(=O)Nc2cccc(Cl)c2)C(C)c2nc(O)c3ccccc3n2)c(C)c1 (stereo not given) | < 1 | > 100 µg/mL | > 100 µg/mL | > 100 µg/mL | 54 µg/mL (≈ 121 µM)
CC(c1nc2ccc(Cl)cc2c(=O)n1Cc1ccccc1)N(C(=O)c1ccc([N+](=O)[O-])cc1)c1ccc(F)cc1 (stereo not given) | < 1 | > 100 µg/mL | > 100 µg/mL | > 100 µg/mL | 30.2 µg/mL (≈ 54.2 µM)
O=P(CCP(c1ccccc1)c1ccccc1)(c1ccccc1)c1ccccc1 | < 1 | > 100 µg/mL | 52.27 µg/mL (≈ 126 µM) | > 100 µg/mL | 28.9 µg/mL (≈ 69.7 µM)
CC(Nc1ccccc1Cl)c1nc2ccccc2c(=O)n1Cc1ccccc1 (stereo not given) | < 1 | > 100 µg/mL | > 100 µg/mL | > 100 µg/mL | 86.8 µg/mL (≈ 223 µM)
Cc1ccc(C(=O)Nc2cccc(C(=O)N/N=C/c3ccc(Br)cc3)c2)cc1 | < 1 | > 100 µg/mL | > 100 µg/mL | > 100 µg/mL | 24.9 µg/mL (≈ 57.1 µM)
Cc1ccc(/N=N/c2c(S(=O)(=O)O)cc3cc(S(=O)(=O)O)cc(Nc4nc(Cl)nc(N(C)c5ccccc5)n4)c3c2O)c(S(=O)(=O)O)c1 | 9.43 | 3.18 µg/mL (≈ 4.32 µM) | 21.85 µg/mL (≈ 29.7 µM) | 30.8 µg/mL (≈ 41.8 µM) | 290 µg/mL (≈ 394 µM)
Cc1ccc(N(C(=O)Nc2ccc(Cl)c(Cl)c2)C(C)c2nc(O)c3ccccc3n2)c(C)c1 (stereo not given) | < 1 | > 100 µg/mL | > 100 µg/mL | > 100 µg/mL | 39.2 µg/mL (≈ 81.5 µM)
O=C(Nc1cc([N+](=O)[O-])ccc1-c1ccc([N+](=O)[O-])cc1)c1ccc([N+](=O)[O-])cc1Cl | < 1 | > 100 µg/mL | > 100 µg/mL | > 100 µg/mL | 47.2 µg/mL (≈ 107 µM)
COc1ccc(S(=O)(=O)O)cc1/N=N/c1c(S(=O)(=O)O)cc2cc(Nc3nc(Nc4ccccc4)nc(Nc4cc(C)c(/N=N/c5cc(S(=O)(=O)O)cc6cc(S(=O)(=O)O)cc(O)c56)cc4OC)n3)ccc2c1O | 35.2 | 0.73 µg/mL (≈ 0.67 µM) | 4.95 µg/mL (≈ 4.55 µM) | 8.29 µg/mL (≈ 7.61 µM) | 292 µg/mL (≈ 268 µM)
CC[C@H]1CN2CC[C@H]1C[C@@H]2[C@@H](OC(=O)c1ccccc1Cl)c1ccnc2ccc(OC)cc12 | < 1 | > 100 µg/mL | 59.78 µg/mL (≈ 129 µM) | > 100 µg/mL | 41.3 µg/mL (≈ 88.9 µM)
Cc1ccc(N(C(=O)Nc2ccccc2)C(C)c2nc(O)c3ccccc3n2)c(C)c1 (stereo not given) | < 1 | > 100 µg/mL | > 100 µg/mL | > 100 µg/mL | 40.8 µg/mL (≈ 98.8 µM)
O=C(Nc1ccc(Cl)c(Cl)c1)O/N=C(/c1ccccc1)c1ccc(-c2ccccc2)cc1 | < 1 | > 100 µg/mL | > 100 µg/mL | > 100 µg/mL | 74.7 µg/mL (≈ 162 µM)
COC(=O)c1cc(C(=O)OC)cc(N(C(=O)Nc2ccc(Cl)c(Cl)c2)C(C)c2nc3ccccc3c(=O)n2Cc2ccccc2)c1 (stereo not given) | < 1 | > 100 µg/mL | > 100 µg/mL | > 100 µg/mL | 20.9 µg/mL (≈ 31.8 µM)
